Experimental data from ChEMBL document CHEMBL1122281, “Synthesis and antifilarial activity of N-[4-[[4-alkoxy-3-[(dialkylamino)methyl]phenyl]amino]- 2-pyrimidinyl]-N'-phenylguanidines” (J Med Chem, 1983).

Key:
Litomosoides carinii [1] = experiment: Antifilarial activity against Litomosoides carinii infections in the Jird at dose 100 mg/kg administered orally; format: functional; conditions: route oral
Procedure, shortened: (§1)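 L. carinii-infected jirds were dosed. Survivors were killed 55–70 days after the first dose, and the pleural and peritoneal cavities were searched for adult worms. Live worms at autopsy were scored as a percentage relative to sham-dosed controls. Adult worm reduction above 60% was the activity criterion.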

Litomosoides carinii [2] = experiment: Antifilarial activity against Litomosoides carinii infections in the Jird at dose 100 mg/kg administered subcutaneously; format: functional; conditions: route subcutaneous; procedure, shortened: as §1
Litomosoides carinii [3] = experiment: Antifilarial activity against Litomosoides carinii infections in the Jird at dose 25 mg/kg administered orally; format: functional; conditions: route oral; procedure, shortened: as §1
Litomosoides carinii [4] = experiment: Antifilarial activity against Litomosoides carinii infections in the Jird at dose 3 mg/kg administered orally; format: functional; conditions: route oral; procedure, shortened: as §1
Litomosoides carinii [5] = experiment: Antifilarial activity against Litomosoides carinii infections in the Jird at dose 25 mg/kg administered subcutaneously; format: functional; conditions: route subcutaneous; procedure, shortened: as §1
Litomosoides carinii [6] = experiment: Antifilarial activity against Litomosoides carinii infections in the Jird at dose 0.5 mg/kg administered orally; format: functional; conditions: route oral; procedure, shortened: as §1
Litomosoides carinii [7] = experiment: Antifilarial activity against Litomosoides carinii infections in the Jird at dose 12 mg/kg administered orally; format: functional; conditions: route oral; procedure, shortened: as §1
Litomosoides carinii [8] = experiment: Antifilarial activity against Litomosoides carinii infections in the Jird at dose 50 mg/kg administered orally; format: functional; conditions: route oral; procedure, shortened: as §1
[9] = Antifilarial activity against Litomosoides carinii infections in the Jird at dose 100 mg/kg administered subcutaneously; two or more animals died prematurely considered to be drug toxicity.; format: organism-based, Meriones unguiculatus; parameters: dose 100 mg/kg, route subcutaneous; conditions: gerbil, in vivo, sc
Procedure, shortened: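 Jirds infected with Litomosoides carinii. Surviving animals killed 55–70 days after first drug dose; pleural and peritoneal cavities searched for adult worms. Live worm count at autopsy scored as percentage relative to sham-dosed controls. Activity criterion: adult worm reduction exceeding 60%.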

| Structure (SMILES) | Reduction of live worms (Litomosoides carinii [1]) | Reduction of live worms (Litomosoides carinii [2]) | Reduction of live worms (Litomosoides carinii [3]) | Reduction of live worms (Litomosoides carinii [4]) | further results |
| --- | --- | --- | --- | --- | --- |
| CCN(CC)Cc1cc(Nc2cc(C(F)(F)F)nc(/N=C(\N)Nc3ccc(C(F)(F)F)cc3)n2)ccc1OCc1ccccc1 | 100% | 100% | 100% | 0% |  |
| CCN(CC)Cc1cc(Nc2ccnc3cc(Cl)ccc23)ccc1O.Cl | 72% | 100% | 71% |  | Reduction of live worms (Litomosoides carinii [5]): 61% |
| CCN(CC)Cc1cc(Nc2cc(C(F)(F)F)nc(/N=C(\N)Nc3ccc(OC)cc3)n2)ccc1OC |  | 100% | 100% | 0% |  |
| CCN(CC)Cc1cc(Nc2cc(C(F)(F)F)nc(/N=C(\N)Nc3ccc(Cl)c(Cl)c3)n2)ccc1OC |  | 100% | 100% | 100% | Reduction of live worms (Litomosoides carinii [5]): 100% |
| CC(C)CNCc1cc(Nc2cc(C(F)(F)F)nc(/N=C(\N)Nc3ccc(Cl)c(Cl)c3)n2)ccc1O | 100% |  | 100% | 35% |  |
| CCN(CC)Cc1cc(Nc2cc(C(F)(F)F)nc(/N=C(\N)Nc3ccc(C(F)(F)F)cc3)n2)ccc1O | 100% | 100% | 100% | 98% | Reduction of live worms (Litomosoides carinii [6]): 22% |
| CCN(CC)Cc1cc(Nc2cc(C(F)(F)F)nc(/N=C(\N)Nc3ccc(OC)cc3)n2)ccc1O | 95% | 95% | 100% | 2% |  |
| CCN(C)Cc1cc(Nc2cc(C(F)(F)F)nc(/N=C(\N)Nc3ccc(Cl)c(Cl)c3)n2)ccc1O |  | 100% | 100% | 97% | Reduction of live worms (Litomosoides carinii [6]): 100%; Reduction of live worms (Litomosoides carinii [5]): 100% |
| COc1ccc(Nc2cc(C(F)(F)F)nc(/N=C(\N)Nc3ccccc3)n2)cc1CN1CCN(C)CC1 | 100% |  | 95% | 5% |  |
| N/C(=N\c1ccc(Cl)cc1)Nc1nc(Nc2ccc(O)c(CN3CCCC3)c2)cc(C(F)(F)F)n1 |  |  |  |  | Reduction of live worms (Litomosoides carinii [7]): 87%; Reduction of live worms (Litomosoides carinii [8]): 100% |
| CCN(CC)Cc1cc(Nc2cc(-c3ccccc3)nc(/N=C(\N)Nc3ccc(Cl)c(Cl)c3)n2)ccc1O | 47% | 53% |  |  |  |
| CCNCc1cc(Nc2cc(C(F)(F)F)nc(/N=C(\N)Nc3ccc(C(=O)c4ccccc4)cc3)n2)ccc1OC |  | 0% |  |  |  |
| CCN(CC)Cc1cc(Nc2cc(C(F)(F)F)nc(/N=C(\N)Nc3ccc(Cl)c(Cl)c3)n2)ccc1OCc1ccccc1 | 100% |  | 100% | 52% |  |
| CCN(CC)Cc1cc(Nc2cc(C(F)(F)F)nc(/N=C(\N)Nc3ccc(C(=O)c4ccccc4)cc3)n2)ccc1OC | 16% | 19% |  |  |  |
| CN1CCN(Cc2cc(Nc3cc(C(F)(F)F)nc(/N=C(\N)Nc4ccc(Cl)cc4)n3)ccc2O)CC1 |  |  |  |  | Reduction of live worms (Litomosoides carinii [7]): 38%; Reduction of live worms (Litomosoides carinii [8]): 98% |
| CCNCc1cc(Nc2nc(/N=C(\N)Nc3ccc(Cl)c(Cl)c3)nc3c2CCCC3)ccc1OC |  |  |  |  | Animals dead [9]: > 2; Reduction of live worms (Litomosoides carinii [5]): 69% |
| CCNCc1cc(Nc2cc(C(F)(F)F)nc(/N=C(\N)Nc3ccc(C(F)(F)F)cc3)n2)ccc1OC | 100% | 100% | 100% | 30% |  |
| CCN(CC)Cc1cc(Nc2cc(C(F)(F)F)nc(/N=C(\N)Nc3ccc(Oc4ccccc4)cc3)n2)ccc1OC |  | 0% | 27% |  | Animals dead [9]: > 2 |
| CCN(CC)Cc1cc(Nc2cc(C(F)(F)F)nc(/N=C(\N)Nc3ccc(Cl)cc3)n2)ccc1O |  |  |  | 100% | Reduction of live worms (Litomosoides carinii [6]): 100%; Reduction of live worms (Litomosoides carinii [7]): 100%; Reduction of live worms (Litomosoides carinii [8]): 100% |
| CCOC(=O)N1CCN(Cc2cc(Nc3cc(C(F)(F)F)nc(/N=C(\N)Nc4ccc(Cl)c(Cl)c4)n3)ccc2O)CC1 |  | 31% |  |  |  |
| N/C(=N\c1ccc(Cl)c(Cl)c1)Nc1nc(Nc2ccc(O)c(CN3CCCC3)c2)cc(C(F)(F)F)n1 | 100% |  | 100% | 59% |  |
| CCNCc1cc(Nc2cc(C(F)(F)F)nc(/N=C(\N)Nc3ccccc3)n2)ccc1OC |  | 96% | 33% |  |  |
| COc1ccc(Nc2cc(C(F)(F)F)nc(/N=C(\N)Nc3ccc(Cl)c(Cl)c3)n2)cc1CN(C)C | 100% | 100% | 100% | 100% | Animals dead [9]: > 2 |
| CCN(CC)Cc1cc(Nc2cc(C(F)(F)F)nc(/N=C(\N)Nc3ccc(Cl)cc3)n2)cc(-c2ccccc2)c1O | 88% | 35% |  |  |  |
